Molecules are shown by their SMILES.

Series [1] can be described thus: Half life in Sprague-Dawley rat at 10 mg/kg, po administered via gavage measured under fed conditions by LC-MS/MS analysis. It counts as ADME, organism-based. More on the design: dose 10 mg/kg, route oral. As to conditions: in vivo.
A short description of series [2]: Volume of distribution in Sprague-Dawley rat at 10 mg/kg, iv by LC-MS/MS analysis. It counts as ADME, organism-based. More on the design: dose 10 mg/kg, route intravenous. The following applies: in vivo.
Series [3] is described as follows: Elimination half life in cynomolgus monkey at 5 mg/kg, iv administered as bolus injection by LC-MS/MS analysis. The series is classed as ADME, organism-based, Macaca fascicularis. Also noted: dose 5 mg/kg, route intravenous. As to conditions: in vivo, read-out: beta t1/2 (converted). In a few lines: (§1)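 Cynomolgus monkeys (n = 3) received a nominal 5 mg/kg dose in 50 mM HEPES, TCEP-treated to prevent disulfide formation. Dosing was either an IV bolus via cephalic or saphenous vein or oral. Arterial cannula blood was collected into NEM-containing heparinized tubes for up to 9 days and analyzed by LC-MS/MS. Noncompartmental analysis gave t1/2 = 0.693/λz and F% = dose-normalized mean AUCinf p.o./i.v. ×100.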

Series [4] in a line: Cmax in cynomolgus monkey at 5 mg/kg, po by LC-MS/MS analysis. Also noted: dose 5 mg/kg, route oral. The series is classed as ADME, organism-based, Macaca fascicularis. The following applies: in vivo. The procedure, abridged:
as §1

Series [5] in a line: Elimination half life in cynomolgus monkey at 5 mg/kg, po by LC-MS/MS analysis. It counts as ADME, organism-based, Macaca fascicularis. More on the design: dose 5 mg/kg, route oral. The following applies: in vivo, read-out: beta t1/2 (converted). The procedure, abridged:
as §1

A short description of series [6]: Oral bioavailability in cynomolgus monkey at 5 mg/kg by LC-MS/MS analysis. The series is classed as ADME, organism-based, Macaca fascicularis. The following applies: in vivo. In a few lines: as §1
Series [7] in a line: Phase 1 metabolic stability in human liver microsomes assessed as compound remaining at 10 uM measured for 1 hr by LC-MS/MS analysis. The series is classed as ADME. The following applies: read-out: Stability. In a few lines:
(§2)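 Liver microsomes (0.5 mg/ml) were incubated with 10 µM compound (final) in 100 mM potassium phosphate, pH 7.4. An NADPH-regenerating system was present: 1.3 mM NADPH, 3.3 mM glucose 6-phosphate, 3.3 mM MgCl2, 0.4 U/ml G6PDH and 50 µM sodium citrate. Runs were in duplicate, with samples taken up to 1 h and quenched with acetonitrile containing internal standard. Loss of compound was followed by LC-MS/MS.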
Background: Liver microsomes are a subcellular fraction often used to study metabolism.

Series [8] can be described thus: Phase 2 metabolic stability in mouse liver microsomes assessed as compound remaining at 10 uM measured for 1 hr by LC-MS/MS analysis. The series is classed as ADME. The following applies: read-out: Stability. The procedure, abridged: (§3)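 Glucuronidation in liver microsomes of the named species, 0.5 mg/ml protein, compound at 10 μM final, in 50 mM Tris-HCl pH 7.5 with 8 mM MgCl2 and 25 μg/ml alamethicin. Preincubated at 37°C, then started with 2 mM UDPGA (final); cofactor-free controls run alongside. Duplicate reactions, sampled up to 1 h, quenched with cold acetonitrile plus internal standard; disappearance followed by LC-MS/MS.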

The nature of series [9]: Phase 2 metabolic stability in rat liver microsomes assessed as compound remaining at 10 uM measured for 1 hr by LC-MS/MS analysis. It counts as ADME. The following applies: read-out: Stability. In a few lines:
as §3

Series [10] can be described thus: Phase 1 metabolic stability in rat liver microsomes assessed as compound remaining at 10 uM measured for 1 hr by LC-MS/MS analysis in absence of cofactors. The series is classed as ADME. The following applies: read-out: Stability. In a few lines:
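Cofactor-free controls were run for each microsomal incubation: 0.5 mg/ml liver microsomes with 10 µM compound, omitting cofactors, so that cofactor-independent degradation could be measured. Samples were taken up to 1 h, quenched with acetonitrile containing internal standard, and the percent remaining was determined by LC-MS/MS.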

Series [11] can be described thus: Metabolic stability in cynomolgus monkey plasma assessed as compound remaining at 5 to 10 uM after 1 hr by LC-MS/MS analysis. It counts as ADME, cell-free, Macaca fascicularis. The following applies: read-out: Stability. In a few lines:
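Compound at 5 and 10 µM was incubated at 37°C in Sprague-Dawley rat or cynomolgus monkey plasma. Aliquots taken at 0, 30 and 60 min were quenched with acetonitrile and analyzed by LC-MS/MS. Percent remaining = analyte/internal-standard area ratio at time t divided by that at time 0.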

Series [12] has as its system Rattus norvegicus. As to the kind of experiment: Analgesic activity in Sprague-Dawley rat chronic constriction injury model assessed as change in paw withdrawal latency at 10 mg/kg/day, po measured 4 days after drug treatment cessation (reference value: -2.85 +/-0.32 s). The series is classed as functional.
Series [13] in a line: Tmax in Sprague-Dawley rat at 0.1 mg/kg, po administered via gavage measured under fasted conditions by LC-MS/MS analysis. It counts as ADME, organism-based. Also noted: dose 0.1 mg/kg, route oral. As to conditions: in vivo. The procedure, abridged: (§4)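 Jugular-cannulated male Sprague-Dawley rats, 280–330 g, fasted overnight to 4 h post-dose. Single dose in 50 mM HEPES-buffered saline pH 7.4, by oral gavage or as tail-vein i.v. bolus. Blood into heparin/NEM tubes at 0–24 h. Plasma measured by LC-MS/MS; noncompartmental analysis; Tmax observed; Vd = dose/(AUCinf·λz).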

Series [14] can be described thus: AUC(0 to infinity) in Sprague-Dawley rat at 30 mg/kg, iv administered as bolus injection measured under fasted conditions by LC-MS/MS analysis. More on the design: time infinity, dose 30 mg/kg, route intravenous. The series is classed as ADME, organism-based. The following applies: plasma. The procedure, abridged: (§5)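 Male Sprague-Dawley rats (280–330 g), jugular vein cannulated, fasted overnight until 4 h post-dose. Single tail-vein bolus of 0.1, 1, 10 or 30 mg/kg in 50 mM HEPES buffered saline, pH 7.4. Blood drawn 0–24 h into heparin tubes containing NEM. Plasma quantified by LC-MS/MS after NEM derivatization. Noncompartmental analysis: AUClast by linear trapezoidal rule, Cl = dose/AUC0-∞. Mean ± S.D., n = 4–9.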

A short description of series [15]: Tmax in Sprague-Dawley rat at 10 mg/kg, po administered via gavage measured under fasted conditions by LC-MS/MS analysis. It counts as ADME, organism-based. Also noted: dose 10 mg/kg, route oral. The following applies: in vivo. In a few lines:
as §4

The nature of series [16]: AUC(0 to last) in Sprague-Dawley rat at 0.1 mg/kg, po administered via gavage measured under fasted conditions by LC-MS/MS analysis. The series is classed as ADME, organism-based. Also noted: time 0 - last, dose 0.1 mg/kg, route oral. The following applies: plasma. The procedure, abridged: (§6)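 Fasted male Sprague-Dawley rats (280–330 g) received 0.1, 1, 10 or 30 mg/kg by oral gavage in 50 mM HEPES buffered saline, pH 7.4. Blood drawn at 0.25–24 h into heparin/NEM tubes; plasma analyzed by LC-MS/MS. Cmax taken as observed. AUC by linear trapezoidal rule with extrapolation by λz. Cl/F and Vd/F reported. Mean ± S.D., n = 4–9.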

A short description of series [17]: AUC(0 to last) in Sprague-Dawley rat at 30 mg/kg, iv administered as bolus injection measured under fasted conditions by LC-MS/MS analysis. It counts as ADME, organism-based. Also noted: time 0 - last, dose 30 mg/kg, route intravenous. As to conditions: plasma. The procedure, abridged:
as §5

A short description of series [18]: AUC(0 to last) in Sprague-Dawley rat at 30 mg/kg, po administered via gavage measured under fasted conditions by LC-MS/MS analysis. It counts as ADME, organism-based. The following applies: plasma. More on the design: time 0 - last, dose 30 mg/kg, route oral. The procedure, abridged:
as §6

A short description of series [19]: Phase 1 metabolic stability in mouse liver microsomes assessed as compound remaining at 10 uM measured for 1 hr by LC-MS/MS analysis. It counts as ADME. The following applies: read-out: Stability. The procedure, abridged:
as §2

A short description of series [20]: Apparent oral clearance in Sprague-Dawley rat at 1 mg/kg, po administered via gavage measured under fasted conditions by LC-MS/MS analysis. The series is classed as ADME, organism-based. Also noted: dose 1 mg/kg, route oral. As to conditions: in vivo. In a few lines: as §6
Series [21] can be described thus: Apparent oral clearance in Sprague-Dawley rat at 30 mg/kg, po administered via gavage measured under fasted conditions by LC-MS/MS analysis. The series is classed as ADME, organism-based. Also noted: dose 30 mg/kg, route oral. The following applies: in vivo. In a few lines:
as §6

Series [22] in a line: Half life in Sprague-Dawley rat at 1 mg/kg, iv administered as bolus injection measured under fasted conditions by LC-MS/MS analysis. It counts as ADME, organism-based. Also noted: dose 1 mg/kg, route intravenous. As to conditions: in vivo.
Series [23] in a line: Half life in Sprague-Dawley rat at 10 mg/kg, iv administered as bolus injection measured under fasted conditions by LC-MS/MS analysis. As to conditions: in vivo. The series is classed as ADME, organism-based. More on the design: dose 10 mg/kg, route intravenous.
Series [24] can be described thus: Oral bioavailability in Sprague-Dawley rat at 0.1 mg/kg administered via gavage measured under fasted conditions by LC-MS/MS analysis. The series is classed as ADME, organism-based. As to conditions: in vivo.

In the case of `O=C(O)c1cccc(-c2cccc(CCS)c2C(=O)O)c1`, the half-life in [1] was 2.75 h; in series [3], 23 h; in [5], 9.57 h; in [22] it was 3.25 h; in series [23] it was 3.55 h. The Vd (commonly a proportionality between amount in the body and measured concentration, not a real space) in series [2] was found to be 19 L/kg. Also, the Cmax (in general, the peak of the concentration-time curve) in [4] amounted to 10500 ng/mL. The bioavailability – broadly, the share of a dose that reaches the circulation, judged against a reference dose that is usually intravenous – in series [6] was determined as 39.1%; in series [24] it was 17.4%. Besides, the remaining at 1 h, 10 µM in series [7], in series [8], in [9], in series [10] and in series [19] was over 90% throughout. Further, in [11], the remaining at 1 h, up to 10 µM was over 90%. Also, in series [12], the Time was -1.36 s. For the same molecule, the Tmax (usually the time at which the peak concentration occurs) worked out at 0.83 h in series [13] and 1.03 h in series [15]. Further, the total exposure AUC(0-inf) – broadly, total exposure, with the tail of the curve extrapolated – in [14] was found to be 204 µg·h/mL. Besides, the values for the AUC(0-t) in [16], in [17] and in series [18] were 0.268 µg·h/mL, 202 µg·h/mL and 76.1 µg·h/mL, respectively. Moreover, the CL/F (as a rule, clearance divided by bioavailability, as obtained after extravascular dosing) in [20] was 5.5 mL/min/kg; in [21] it was 8.5 mL/min/kg.
